The subject of data set [1] is Rattus norvegicus. The data set can be described thus: Toxicity in rat assessed as gastric ulcerogenic activity at 0.37 to 7.45 mM/kg, po measured after 8 hrs. It counts as organism-based, Stomach. The settings on record: in vivo. The essentials:
(§1)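 Rats were given oral doses of 0.37, 0.75, 1.12, 1.86, 3.73 or 7.45 mM/kg. Stomachs were removed 8 h later and scored for hemorrhagic damage. Mean ± SEM, n = 3−6.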

Data set [2] deals with T1, Prostaglandin G/H synthase 1 (Homo sapiens, UniProt P23219). The data set can be described thus: Inhibition of human whole blood COX-1 assessed as inhibition of TXB2 production at 10 uM by EIA. The essentials: (§2)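 Human whole blood COX assay, with COX-1 and COX-2 read as prostaglandin biosynthesis. Relative inhibition (%) was taken at fixed test concentrations of 10 and 100 μM. Mean ± SEM, n = 3−6.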
T1 sequence (P23219 whole entry): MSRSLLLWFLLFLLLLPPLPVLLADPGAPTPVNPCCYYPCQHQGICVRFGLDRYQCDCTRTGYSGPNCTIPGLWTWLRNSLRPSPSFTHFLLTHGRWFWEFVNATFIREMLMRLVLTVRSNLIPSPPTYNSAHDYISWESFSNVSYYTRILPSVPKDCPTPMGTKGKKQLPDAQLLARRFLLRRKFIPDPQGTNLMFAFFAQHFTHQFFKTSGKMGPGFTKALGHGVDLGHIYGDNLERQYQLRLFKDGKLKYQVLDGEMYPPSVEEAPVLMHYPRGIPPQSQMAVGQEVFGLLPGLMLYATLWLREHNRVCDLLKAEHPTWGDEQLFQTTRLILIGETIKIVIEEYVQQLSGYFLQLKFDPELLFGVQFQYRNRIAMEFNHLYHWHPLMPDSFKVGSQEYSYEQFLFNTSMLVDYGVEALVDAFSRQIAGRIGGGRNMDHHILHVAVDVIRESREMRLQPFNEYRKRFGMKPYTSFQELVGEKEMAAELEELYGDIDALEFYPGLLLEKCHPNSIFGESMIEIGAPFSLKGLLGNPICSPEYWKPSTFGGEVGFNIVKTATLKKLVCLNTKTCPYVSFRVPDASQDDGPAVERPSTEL

Data set [3] has as its system Rattus norvegicus. The data set can be described thus: Antiinflammatory activity against Wistar rat assessed as inhibition of carrageenan induced edema volume at 37.3 uM/kg, po administered 1 hr prior carrageenan-challenge measured after 3 hrs post challenge. It counts as functional. The essentials: (§3)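 Oral dose of 37.3 μM/kg. Carrageenan (1%) was injected intradermally into the left hindpaw 1 h later. Edema was measured 3 h and 6 h after challenge, and relative inhibition of the edema volume increase was calculated. Mean ± SEM, n = 3−6.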
A general note: In the carrageenan paw model, swelling and tenderness develop within hours.

Data set [4] deals with T2, Prostaglandin G/H synthase 2 (Homo sapiens) (UniProt P35354).
T2 sequence (whole entry): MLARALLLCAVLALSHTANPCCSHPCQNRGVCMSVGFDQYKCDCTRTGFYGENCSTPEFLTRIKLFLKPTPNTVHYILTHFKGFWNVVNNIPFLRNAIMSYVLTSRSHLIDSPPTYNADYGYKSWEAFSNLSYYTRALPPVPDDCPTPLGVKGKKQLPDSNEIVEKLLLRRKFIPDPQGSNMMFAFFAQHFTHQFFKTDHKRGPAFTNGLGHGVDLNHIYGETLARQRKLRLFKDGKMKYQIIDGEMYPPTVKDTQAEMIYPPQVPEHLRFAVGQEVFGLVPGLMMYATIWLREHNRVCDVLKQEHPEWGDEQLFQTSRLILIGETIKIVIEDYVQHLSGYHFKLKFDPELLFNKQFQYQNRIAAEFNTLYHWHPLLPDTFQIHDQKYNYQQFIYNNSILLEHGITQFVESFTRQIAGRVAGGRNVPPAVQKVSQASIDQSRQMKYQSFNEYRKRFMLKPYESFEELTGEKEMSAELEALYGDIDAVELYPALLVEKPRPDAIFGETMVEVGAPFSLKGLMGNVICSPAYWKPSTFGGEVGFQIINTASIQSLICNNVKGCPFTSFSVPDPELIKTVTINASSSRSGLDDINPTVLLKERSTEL
The data set can be described thus: Inhibition of LPS-stimulated human whole blood COX-2 assessed as inhibition of PGE2 production at 10 uM by EIA. The essentials: as §2

The target of data set [5] is T1, Prostaglandin G/H synthase 1. The data set can be described thus: Inhibition of human whole blood COX-1 assessed as inhibition of TXB2 production at 100 uM by EIA. The essentials:
as §2

Data set [6] relates to Rattus norvegicus. The data set can be described thus: Antiinflammatory activity against Wistar rat assessed as inhibition of carrageenan induced edema volume at 3.73 to 37.3 uM/kg, po administered 1 hr prior carrageenan-challenge measured after 3 to 6 hrs post challenge. It counts as functional, organism-based. The essentials:
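Rats dosed orally at 3.73, 11.2 or 37.3 μM/kg. Carrageenan (1%) was injected intradermally into the left hindpaw 1 h after dosing. Footpad edema was measured 3 and 6 h after carrageenan, and relative inhibition of the edema volume increase was calculated. Mean ± SEM, n = 3−6.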

Data set [7] concerns Rattus norvegicus. The data set can be described thus: Toxicity in rat assessed as gastric ulcerogenic activity at 7.45 mM/kg, po measured after 8 hrs. In kind it is organism-based, Stomach. The settings on record: in vivo, 7450 µM. The essentials: as §1
For data set [8], the target named is T3, Prostaglandin G/H synthase 2 (Homo sapiens, UniProt P35354).
T3 sequence (P35354 whole entry): T2 sequence (whole entry)
The data set can be described thus: Inhibition of LPS-stimulated human whole blood COX-2 assessed as inhibition of PGE2 production by EIA. The essentials: (§4)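 Human whole blood COX-1 and COX-2 assay run over a range of test concentrations. IC50 was fitted to a four-parameter logistic dose−response curve, and the COX-1/COX-2 ratio was computed from the two IC50 values. Mean ± SEM, n = 3−6.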

In data set [9] the test system is Rattus norvegicus. The data set can be described thus: Antiinflammatory activity against Wistar rat assessed as inhibition of carrageenan induced edema volume at 37.3 uM/kg, po administered 1 hr prior carrageenan-challenge measured after 6 hrs post challenge. In kind it is functional. The essentials:
as §3

For data set [10], the target named is T1, Prostaglandin G/H synthase 1. The data set can be described thus: Inhibition of human whole blood COX-1 assessed as inhibition of TXB2 production by EIA. The essentials: as §4
The target of data set [11] is T2, Prostaglandin G/H synthase 2 (Homo sapiens). The data set can be described thus: Inhibition of LPS-stimulated human whole blood COX-2 assessed as inhibition of PGE2 production at 100 uM by EIA. The essentials:
as §2

For data set [12], the species on record is Homo sapiens. The data set can be described thus: Selectivity index, ratio of IC50 for human COX1 to IC50 for human COX2. The essentials:
as §4

The values below come from ChEMBL document CHEMBL2062479, “Synthesis and biological evaluation of derivatives of 2-{2-fluoro-4-[(2-oxocyclopentyl)methyl]phenyl}propanoic acid: nonsteroidal anti-inflammatory drugs with low gastric ulcerogenic activity” (J Med Chem, 2012).

The structures appear in SMILES notation. Calls of active or inactive are those of the source. No cut-off for these calls is given here.

Usually inhibition stands for the drop in the measured response relative to a control, in per cent. Usually IC50 stands for the concentration that gives 50% inhibition.

With `CC(C(=O)O)c1ccc(NC2CCCC2)cc1F` (stereo not drawn), the Activity entry in data set [1] and in data set [7] was “Non-toxic” in each case. The inhibition is 34.7% in [2], 40.7% in [4], 92% in data set [5] and 91.9% in [11]. Further, the “inhibition (INH)” value in data set [3] was found to be 45.5%; in data set [9] it was 60.1%. Besides, the inhibition entry in data set [6] is “Active”. Further, the values for the IC50 in data set [8] and in data set [10] were 21.3 µM and 15.6 µM, respectively. Further, the Ratio IC50 in data set [12] worked out at 0.7.
As to `CC(C(=O)O)c1ccc(OC2CCCC2)cc1F` (stereo not drawn), the Activity result in [1] and in data set [7] was “Non-toxic” each time. In addition, the inhibition came out at 65% in data set [2], 39.7% in data set [4], 81.4% in data set [5] and 96.4% in [11]. Besides, the “inhibition (INH)” value worked out at 40.4% in [3] and 51.9% in [9]. The IC50 in data set [8] was determined as 26.3 µM; in data set [10], 3 µM. Besides, in data set [12], the Ratio IC50 was determined as 0.1.
